pKi: −log10 of the molar value. Where a SMILES comes first, the peptide text is derived from it. [ ]: non-standard residue; d: D form. The star is where a group is joined. X1 = O=C(Cc1ccc(O)cc1)*
Tests used:
Vasopressin V1a receptor = Vasopressin V1a receptor (Homo sapiens, UniProt P37288); assay: Displacement of [125I]- HO-LVA from human Vasopressin V1a receptor in membranes of CHO cells; type: cell membranes
Outline: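 CHO membranes expressing human V1a receptor (0.5–1 μg protein/assay), 50–70 pM [125I]HO-LVA. Incubated 1 h at 30 °C, equilibrium by 30 min. Competitor 1 pM to 10 μM; 1 μM unlabeled ligand defined nonspecific binding. Ki = IC50/(1+[*L]/Kd), nonlinear least-squares; at least three assays in triplicate.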

Oxytocin receptor = target: T1, Oxytocin receptor (Homo sapiens, UniProt P30559); assay: The inhibition constant (Ki(nM)) by displacement of [125I]- HO-LVA radiolabeled ligand using membranes of CHO cells of human Oxytocin receptor; type: cell membranes
T1 sequence (P30559 whole entry): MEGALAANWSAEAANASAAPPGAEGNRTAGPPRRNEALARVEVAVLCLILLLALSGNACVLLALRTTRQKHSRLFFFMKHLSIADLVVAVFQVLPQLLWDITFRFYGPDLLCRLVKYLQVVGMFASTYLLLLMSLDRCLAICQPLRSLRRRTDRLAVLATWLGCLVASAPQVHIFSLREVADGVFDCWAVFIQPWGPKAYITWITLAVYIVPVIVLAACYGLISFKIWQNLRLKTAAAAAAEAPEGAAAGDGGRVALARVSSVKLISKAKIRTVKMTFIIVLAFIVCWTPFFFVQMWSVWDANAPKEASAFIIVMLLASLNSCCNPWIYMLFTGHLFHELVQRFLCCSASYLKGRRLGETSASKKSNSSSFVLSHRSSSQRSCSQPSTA

Vasopressin V1b receptor [1] = target: T2, Vasopressin V1b receptor (Homo sapiens, UniProt P47901); assay: The inhibition constant (Ki(nM)) by displacement of [125I]- HO-LVA radiolabeled ligand using membranes of CHO cells of human Vasopressin V1b receptor; type: cell membranes
T2 sequence (P47901 whole entry): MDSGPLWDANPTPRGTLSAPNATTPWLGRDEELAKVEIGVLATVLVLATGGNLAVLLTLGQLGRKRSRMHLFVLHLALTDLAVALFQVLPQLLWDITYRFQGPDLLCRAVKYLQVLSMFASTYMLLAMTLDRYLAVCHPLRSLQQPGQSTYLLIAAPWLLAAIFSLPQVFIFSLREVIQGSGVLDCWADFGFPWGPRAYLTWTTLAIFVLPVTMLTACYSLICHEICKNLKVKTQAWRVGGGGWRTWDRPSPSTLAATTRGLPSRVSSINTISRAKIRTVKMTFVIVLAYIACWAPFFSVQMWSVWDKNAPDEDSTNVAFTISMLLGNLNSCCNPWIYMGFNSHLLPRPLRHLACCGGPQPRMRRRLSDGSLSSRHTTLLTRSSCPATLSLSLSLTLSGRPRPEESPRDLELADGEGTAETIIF
Outline: (§1)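 Human V1b receptor in CHO cell membranes; competition against 1 nM [125I]HO-LVA. Membranes at 0.5–1 μg protein/assay, 1 h at 30 °C. Competitor spanned 1 pM to 10 μM; nonspecific binding with 1 μM unlabeled ligand. Ki = IC50/(1+[*L]/Kd) by nonlinear least-squares fit, ≥3 assays in triplicate.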

Vasopressin V2 receptor [2] = target: T3, Vasopressin V2 receptor (Homo sapiens, UniProt P30518); assay: The inhibition constant (Ki(nM)) by displacement of [125I]- HO-LVA radiolabeled ligand using membranes of CHO cells of human Vasopressin V2 receptor; type: cell membranes
Vasopressin V1b receptor [3] = target: T2, Vasopressin V1b receptor; assay: Compound was tested for its ability to displace [125I]- HO-LVA ligand from human Vasopressin V1b receptor in the membranes of CHO cells; type: cell membranes; outline: as §1
Vasopressin V2 receptor [4] = target: T3, Vasopressin V2 receptor; assay: Compound was tested for its ability to of [125I]- HO-LVA radiolabeled ligand using membranes of CHO cells of human Vasopressin V2 receptor; type: cell-based

T3 sequence (P30518 whole entry): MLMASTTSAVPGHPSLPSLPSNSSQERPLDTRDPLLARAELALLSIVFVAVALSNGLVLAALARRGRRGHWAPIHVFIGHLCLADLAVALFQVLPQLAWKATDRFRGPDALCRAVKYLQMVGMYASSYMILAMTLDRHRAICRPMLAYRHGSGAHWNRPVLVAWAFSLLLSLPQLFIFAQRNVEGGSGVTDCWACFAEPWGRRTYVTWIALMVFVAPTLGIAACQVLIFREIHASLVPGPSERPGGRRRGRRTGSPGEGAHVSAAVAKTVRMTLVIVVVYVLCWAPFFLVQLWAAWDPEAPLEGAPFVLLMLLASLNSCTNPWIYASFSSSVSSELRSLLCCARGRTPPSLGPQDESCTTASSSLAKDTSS
Chain of Vasopressin V1a receptor (P37288 whole entry): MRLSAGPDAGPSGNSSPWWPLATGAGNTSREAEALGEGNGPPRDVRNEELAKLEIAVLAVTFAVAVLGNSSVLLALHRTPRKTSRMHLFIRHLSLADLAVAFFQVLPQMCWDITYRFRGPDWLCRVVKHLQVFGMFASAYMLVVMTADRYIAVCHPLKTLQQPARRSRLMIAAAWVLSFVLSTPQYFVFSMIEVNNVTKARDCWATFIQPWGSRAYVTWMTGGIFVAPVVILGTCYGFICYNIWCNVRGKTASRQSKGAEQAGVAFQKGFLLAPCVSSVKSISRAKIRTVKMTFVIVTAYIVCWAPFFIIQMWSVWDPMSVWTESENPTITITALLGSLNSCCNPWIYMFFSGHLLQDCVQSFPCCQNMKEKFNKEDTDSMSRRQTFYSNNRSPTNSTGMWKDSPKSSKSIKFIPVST

## COc1ccc(C[C@@H](NC(=O)CCc2ccc(O)cc2)C(=O)N[C@@H](Cc2ccccc2)C(=O)N[C@@H](CCC(N)=O)C(=O)N[C@@H](CC(N)=O)C(=O)N[C@@H](CCCNC(=N)N)C(=O)N2CCC[C@H]2C(=O)N[C@@H](CCCCNC(=O)c2ccc3c(c2)C2(OC3=O)c3ccc(O)cc3Oc3cc(O)ccc32)C(N)=O)cc1
Vasopressin V1a receptor
  pKi: 9.64

## COc1ccc(C[C@@H](NC(=O)CCc2ccc(O)cc2)C(=O)N[C@@H](Cc2ccccc2)C(=O)N[C@@H](CCC(N)=O)C(=O)N[C@@H](CC(N)=O)C(=O)N[C@@H](CCCNC(=N)N)C(=O)N2CCC[C@H]2C(=O)N[C@@H](CCCCNC(=O)c2ccc3c(c2)C2(OC3=O)c3ccc(N(C)C)cc3Oc3cc(N(C)C)ccc32)C(N)=O)cc1
Vasopressin V1a receptor
  pKi: 9.77

## COc1ccc(C[C@@H](NC(=O)CCc2ccc(O)cc2)C(=O)N[C@@H](Cc2ccccc2)C(=O)N[C@@H](CCC(N)=O)C(=O)N[C@@H](CC(N)=O)C(=O)N[C@@H](CCCCNC(=O)c2ccc3c(c2)C(=O)OC32c3ccc(O)cc3Oc3cc(O)ccc32)C(=O)N2CCC[C@H]2C(=O)N[C@@H](CCCNC(=N)N)C(N)=O)cc1
Vasopressin V1a receptor
  pKi: 8.25

## COc1ccc(C[C@@H](NC(=O)Cc2ccccc2)C(=O)N[C@@H](Cc2ccccc2)C(=O)N[C@@H](CCC(N)=O)C(=O)N[C@@H](CC(N)=O)C(=O)N[C@@H](CCCN=C(N)N)C(=O)N2CCC[C@H]2C(=O)N[C@@H](CCCN=C(N)N)C(N)=O)cc1
Oxytocin receptor; cho
  pKi: 8.96
Vasopressin V1a receptor; cho
  pKi: 9.10
Vasopressin V1b receptor [1]; cho
  pKi: 8.03
Vasopressin V2 receptor [2]; cho
  pKi: 6.55

## COc1ccc(C[C@@H](NC(=O)CCc2ccc(O)cc2)C(=O)N[C@@H](Cc2ccccc2)C(=O)N[C@@H](CCC(N)=O)C(=O)N[C@@H](CC(N)=O)C(=O)N[C@@H](CCCCNC(=O)c2ccc3c(c2)C2(OC3=O)c3ccc(N(C)C)cc3Oc3cc(N(C)C)ccc32)C(=O)N2CCC[C@H]2C(=O)N[C@@H](CCCNC(=N)N)C(N)=O)cc1
Vasopressin V1a receptor
  pKi: 8.48

## COc1ccc(C[C@@H](NC(=O)Cc2ccc(O)cc2)C(=O)N[C@@H](Cc2ccccc2)C(=O)N[C@@H](CCC(N)=O)C(=O)N[C@@H](CC(N)=O)C(=O)N[C@@H](CCCN=C(N)N)C(=O)N2CCC[C@H]2C(=O)N[C@@H](CCCN=C(N)N)C(N)=O)cc1 (X1-[dY](Me)FQNRPR-NH2)
Vasopressin V1b receptor [3]
  pKi: 8.23
Vasopressin V2 receptor [4]
  pKi: 6.86
Oxytocin receptor
  pKi: 8.57
Vasopressin V1a receptor
  pKi: 10.10

## COc1ccc(C[C@@H](NC(=O)CCc2ccc(O)cc2)C(=O)N[C@@H](Cc2ccccc2)C(=O)N[C@@H](CCC(N)=O)C(=O)N[C@@H](CC(N)=O)C(=O)N[C@@H](CCCNC(=N)N)C(=O)N2CCC[C@H]2C(=O)N[C@@H](CCCCNC(=O)c2ccc3c(c2)C(=O)OC32c3ccc(O)cc3Oc3cc(O)ccc32)C(N)=O)cc1
Oxytocin receptor
  pKi: 8.80
Vasopressin V1a receptor
  pKi: 9.77
Vasopressin V1b receptor [1]
  pKi: 6.85
Vasopressin V2 receptor [2]
  pKi: 5.04

## CCN(CC)c1ccc2c(-c3ccccc3C(=O)N[C@H](Cc3ccc(OC)cc3)C(=O)N[C@@H](Cc3ccccc3)C(=O)N[C@@H](CCC(N)=O)C(=O)N[C@@H](CC(N)=O)C(=O)N[C@@H](CCCNC(=N)N)C(=O)N3CCC[C@H]3C(=O)N[C@@H](CCCNC(=N)N)C(=O)N[C@@H](Cc3ccc(O)cc3)C(N)=O)c3ccc(=[N+](CC)CC)cc-3oc2c1
Vasopressin V1a receptor; cho
  pKi: < 6.30

## COc1ccc(C[C@@H](NC(=O)CCc2ccc(O)cc2)C(=O)N[C@@H](Cc2ccccc2)C(=O)N[C@@H](CCC(N)=O)C(=O)N[C@@H](CC(N)=O)C(=O)N[C@@H](CCCCNC(=O)c2ccc3c(c2)C(=O)OC32c3ccc(N(C)C)cc3Oc3cc(N(C)C)ccc32)C(=O)N2CCC[C@H]2C(=O)N[C@@H](CCCNC(=N)N)C(N)=O)cc1
Vasopressin V1a receptor
  pKi: 8.89

## COc1ccc(C[C@@H](NC(=O)CCc2ccc(O)cc2)C(=O)N[C@@H](Cc2ccccc2)C(=O)N[C@@H](CCC(N)=O)C(=O)N[C@@H](CC(N)=O)C(=O)N[C@@H](CCCNC(=N)N)C(=O)N2CCC[C@H]2C(=O)N[C@@H](CCCCNC(=O)c2ccc3c(c2)C(=O)OC32c3ccc(N(C)C)cc3Oc3cc(N(C)C)ccc32)C(N)=O)cc1
Oxytocin receptor
  pKi: 8.92
Vasopressin V1a receptor
  pKi: 10.15
Vasopressin V1b receptor [1]
  pKi: 7.57
Vasopressin V2 receptor [2]
  pKi: 5.12
